Results: ChEMBL document CHEMBL3779799, “Antifibrotic and anticancer action of 5-ene amino/iminothiazolidinones” (Eur J Med Chem, 2016)
Active and inactive are the calls of the source. No cut-off for these calls is given here.

Assays:
HFL1 [1] = test: Antifibrotic activity in HFL1 cells assessed as inhibition of cell viability after 48 hrs by sulforhodamine B assay; format: functional, cell-based; conditions: Homo sapiens, HFL1, 48 h
Procedure, shortened: (§1)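 HFL-1 human fetal lung fibroblasts (DMEM, 10% FCS, passages 14–18) seeded at 8000 cells/well, attached overnight, then exposed to a range of concentrations for 48 h in triplicate. Cells were fixed with TCA and stained with 0.4% SRB, bound dye was solubilized in Tris, and OD was read at 570 nm relative to control.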

HFL1 [2] = test: Antifibrotic activity in HFL1 cells assessed as inhibition of cell viability at >1 uM after 48 hrs by sulforhodamine B assay relative to control; format: functional; conditions: Homo sapiens, HFL1, 48 h; procedure, shortened: as §1
NCI-H460 = test: Cytotoxicity against human NCI-H460 cells assessed as cell growth at 10^-4 M after 48 hrs by sulforhodamine B assay relative to control; format: functional; conditions: NCI-H460, 48 h, read-out: Activity
Procedure, shortened: (§2)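 Cells were inoculated and preincubated 24–48 h, then exposed to a single dose of 10^-4 M for 48 h. SRB protein staining was the endpoint, and growth percent was calculated versus untreated controls.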

MCF7 = test: Cytotoxicity against human MCF7 cells assessed as cell growth at 10^-4 M after 48 hrs by sulforhodamine B assay relative to control; format: functional; conditions: MCF7, 48 h, read-out: Activity; procedure, shortened: as §2
[3] = Cytotoxicity against human SF268 cells assessed as cell growth at 10^-4 M after 48 hrs by sulforhodamine B assay relative to control; format: functional; conditions: SF-268, 48 h, read-out: Activity; procedure, shortened: as §2
HFL1 [4] = test: Antifibrotic activity in HFL1 cells assessed as reduction in cell proliferation after 150 hrs by xCelligence analysis; conditions: Homo sapiens
[5] = Antioxidant activity assessed as inhibition of superoxide anion generation measured for 3 mins by nitro blue tetrazolium assay; format: physicochemical; conditions: for Emax: 0.05 h
Procedure, shortened: (§3)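 Cell-free superoxide generated by xanthine (1 mM) and xanthine oxidase (0.11 U/mL), with NBT (50 µM) as detector. Compounds in DMSO were tested up to 10 µM, with DMSO held at 0.1%. NBT reduction rate (dA560/dt) was read spectrophotometrically over 3 min from the linear part.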

HFL1 [6] = test: Antifibrotic activity in HFL1 cells assessed as reduction in cell proliferation at 0.1 to 1 uM after 150 hrs by xCelligence analysis; format: functional, cell-based; conditions: Homo sapiens
Procedure, shortened: (§4)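 HFL-1 cells were seeded at 20,000/well and monitored by real-time impedance (xCelligence). Compound or DMSO vehicle was added at ~30 h, once attachment was maximal, and cells were followed for another 150 h. P150 was taken as the signal difference between 30 h and 180 h; Pdot was the maximum slope of the curve.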

[7] = Cytotoxicity against human NCI60 cells assessed as cell growth at 10^-5 M after 48 hrs by sulforhodamine B assay relative to control; format: functional; conditions: NCI60, 48 h, read-out: Activity
Procedure, shortened: (§5)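 NCI ~60 human tumor cell line one-dose screen covering nine cancer types. Cells were preincubated 24–48 h, then exposed to compound at 10^-5 M for 48 h. SRB protein staining was the endpoint, and growth percent was calculated versus untreated control cells.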

[8] = Cytotoxicity against human SNB75 cells assessed as cell growth at 10^-5 M after 48 hrs by sulforhodamine B assay relative to control; format: functional; conditions: SNB-75, 48 h, read-out: Activity; procedure, shortened: as §5
HFL1 [9] = test: Antifibrotic activity in HFL1 cells assessed as reduction in maximum rate of cell proliferation after 150 hrs by xCelligence analysis; format: functional, cell-based; conditions: Homo sapiens; procedure, shortened: as §4
[10] = Antioxidant activity assessed as inhibition of superoxide anion generation upto 10 uM measured for 3 mins by nitro blue tetrazolium assay; format: physicochemical; conditions: 0.05 h; procedure, shortened: as §3

Structure (SMILES) | IC50 [5] [nM] | Emax [5] [%] | IC50 (HFL1 [1]) [nM] | Emax (HFL1 [2]) [%] | other results
O=C(CC1SC(Nc2ccc(O)cc2)=NC1=O)c1ccc(F)cc1 (racemic) | – | – | 190 | 54.2 | growth at 100 µM (NCI-H460): 62%; growth at 100 µM (MCF7): 66%; growth at 100 µM [3]: 53%
CCC1S/C(=N\N=C/c2cccnc2)N(Cc2ccco2)C1=O (mixture of isomers) | – | – | 210 | 44.7 | –
Cc1ccc2c(c1)/C(=C1/SC(N(C)c3ccc(O)cc3)=NC1=O)C(=O)N2 | – | – | 70 | 31.3 | growth at 100 µM (NCI-H460): 95%; growth at 100 µM (MCF7): 89%; growth at 100 µM [3]: 74%
CC(/C=N/N=C1\SC(CC(=O)Nc2cccc(C(F)(F)F)c2)C(=O)N1Cc1ccco1)=C\c1ccccc1 (mixture of isomers) | – | – | 30 | 44.3 | Activity (HFL1 [4]): Dose-dependent effect
COc1ccc(-c2nnc(/N=C3\NC(=O)CS3)o2)cc1 | 290 | 81.8 | 470 | 84.6 | Activity (HFL1 [6]): Active; growth at 10 µM [7]: 102%; growth at 10 µM [8]: 71.9%
COc1ccccc1NC(=O)CSc1nnc(NC2=NC(=O)/C(=C/c3ccc(Cl)cc3)S2)s1 | – | – | 40 | 17.4 | –
O=C1N=C(Nc2ccc(Cl)cc2)/C(=C/c2cccs2)S1 | – | – | 570 | 79 | Activity (HFL1 [6]): Active; Activity (HFL1 [9]): Dose-dependent effect; inhibition (INH) [10]: Not Active
O=C1CS/C(=N\N=C/c2cccnc2)N1Cc1ccco1 | – | – | 500 | 69.4 | –
O=C(CC1SC(=Nc2cccc(O)c2)NC1=O)Nc1ccc(Br)cc1 (racemic) | – | – | 160 | 77.6 | inhibition (INH) [10]: Not Active

More lines, main results first:

IC50 [5] [nM] | Emax [5] [%] | Structure (SMILES) | IC50 (HFL1 [1]) [nM] | Emax (HFL1 [2]) [%] | other results
6800 | 38.7 | CCOc1cc(/C=C2\SC(Nc3nc4ccc(C)cc4s3)=NC2=O)ccc1O | 10 | 48.1 | –
960 | 47.4 | CN(C1=NC(=O)/C(=C/C(Cl)=C/c2ccc([N+](=O)[O-])cc2)S1)c1ccc(O)cc1 | – | – | –
810 | 86.4 | COc1ccc(/C=C2\SC(Nc3nnc(SCC(=O)Nc4ccc(Cl)cc4)s3)=NC2=O)cc1 | 160 | 53.8 | –
